According to ChEMBL document CHEMBL4387722:

Legend:
E. coli GroEL/ES [1] = biological target: T1, E. coli GroEL/ES (Escherichia coli, UniProt P0A6F5); assay: Inhibition of Escherichia coli GroEL expressed in Escherichia coliDH5alpha/Escherichia coli GroES expressed in Escherichia coli BL21 (DE3) assessed as reduction in GroEL/GroES-mediated denatured pig heart mitochondrial MDH refolding by measuring MDH enzyme activity using sodium mesoxalate as substrate after 20 to 40 mins by spectrometric analysis
T1 sequence (P0A6F5 whole entry, looked up): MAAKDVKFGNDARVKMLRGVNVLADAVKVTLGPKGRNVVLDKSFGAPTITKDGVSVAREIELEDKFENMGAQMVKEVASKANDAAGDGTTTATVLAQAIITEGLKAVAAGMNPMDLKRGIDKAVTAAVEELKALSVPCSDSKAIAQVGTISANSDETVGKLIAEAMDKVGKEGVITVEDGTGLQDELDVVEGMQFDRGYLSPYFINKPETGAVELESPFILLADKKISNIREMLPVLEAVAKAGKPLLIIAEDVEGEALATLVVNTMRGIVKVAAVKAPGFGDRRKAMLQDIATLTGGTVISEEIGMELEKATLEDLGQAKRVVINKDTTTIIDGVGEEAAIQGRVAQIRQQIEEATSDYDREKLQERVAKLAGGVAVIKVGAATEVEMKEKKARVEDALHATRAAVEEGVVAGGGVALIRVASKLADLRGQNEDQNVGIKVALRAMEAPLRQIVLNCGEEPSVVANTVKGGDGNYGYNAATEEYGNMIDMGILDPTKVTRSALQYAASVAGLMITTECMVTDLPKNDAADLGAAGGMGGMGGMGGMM

[2] = Cytotoxicity against human THLE3 cells assessed as reduction in cell viability after 48 hrs by Alamar blue assay; assay type: cell-based
Outline: (§1)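 Alamar Blue viability read-out. Human liver (THLE-3) and kidney (HEK 293) cells incubated with compound for 48 h. Tested in dose-response to derive CC50.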

[3] = Inhibition of refolded rhodanese (unknown origin) preincubated with Escherichia coli GroEL/GroES for 60 mins by measuring rhodanese enzyme activity followed by compound addition by Fe(SCN)3 dye based spectrometric analysis; set-up: species or system Homo sapiens
[4] = system: Mycobacterium tuberculosis; assay: Antitubercular activity against Mycobacterium tuberculosis H37Rv after 5 days at 200 uM relative to control; assay type: functional; details: 120 h
Outline: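 M. tuberculosis grown in liquid culture with compound at a fixed 200 μM for 5 days. Growth inhibition expressed as percent of control.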

HSP60/HSP10 = HSP60/HSP10 (Homo sapiens, UniProt P10809); assay: Inhibition of human HSP60 expressed in Escherichia coli Rosetta 2(DE3)/human HSP10 expressed in Escherichia coli Rosetta 2(DE3) pLysS cells assessed as reduction in HSP60/HSP10-mediated denatured pig heart mitochondrial MDH refolding by measuring MDH enzyme activity using sodium mesoxalate as substrate after 40 to 60 mins by spectrometric analysis
Sequence of HSP60/HSP10 (P10809 whole entry): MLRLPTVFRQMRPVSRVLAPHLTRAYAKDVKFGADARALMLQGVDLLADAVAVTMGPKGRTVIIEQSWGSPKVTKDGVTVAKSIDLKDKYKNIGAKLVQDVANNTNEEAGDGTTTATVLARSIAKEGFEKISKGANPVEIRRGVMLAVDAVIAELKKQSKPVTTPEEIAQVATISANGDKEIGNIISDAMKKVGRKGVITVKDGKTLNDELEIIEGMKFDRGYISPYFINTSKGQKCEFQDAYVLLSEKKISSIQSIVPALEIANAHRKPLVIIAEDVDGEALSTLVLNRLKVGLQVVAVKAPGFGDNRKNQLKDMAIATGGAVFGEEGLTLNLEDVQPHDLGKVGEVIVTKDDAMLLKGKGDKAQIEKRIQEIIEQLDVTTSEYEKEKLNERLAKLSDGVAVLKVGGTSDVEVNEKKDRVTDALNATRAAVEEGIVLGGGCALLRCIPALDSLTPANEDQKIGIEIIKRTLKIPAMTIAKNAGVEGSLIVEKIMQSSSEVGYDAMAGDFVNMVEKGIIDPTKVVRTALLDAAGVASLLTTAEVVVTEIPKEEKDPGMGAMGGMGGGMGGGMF
Sequence of HSP60/HSP10 (P61604 whole entry, further chain): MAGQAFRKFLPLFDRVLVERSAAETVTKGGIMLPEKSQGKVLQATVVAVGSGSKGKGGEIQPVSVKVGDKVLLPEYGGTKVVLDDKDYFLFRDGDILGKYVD

[5] = biological target: T2, Tyrosine-protein phosphatase non-receptor type 5 (Homo sapiens, UniProt P54829); assay: Inhibition of human PTPN5 expressed in Escherichia coli Rosetta 2 (DE3) using pNPP as substrate after 45 mins by spectrophotometric method
T2 sequence (P54829 whole entry): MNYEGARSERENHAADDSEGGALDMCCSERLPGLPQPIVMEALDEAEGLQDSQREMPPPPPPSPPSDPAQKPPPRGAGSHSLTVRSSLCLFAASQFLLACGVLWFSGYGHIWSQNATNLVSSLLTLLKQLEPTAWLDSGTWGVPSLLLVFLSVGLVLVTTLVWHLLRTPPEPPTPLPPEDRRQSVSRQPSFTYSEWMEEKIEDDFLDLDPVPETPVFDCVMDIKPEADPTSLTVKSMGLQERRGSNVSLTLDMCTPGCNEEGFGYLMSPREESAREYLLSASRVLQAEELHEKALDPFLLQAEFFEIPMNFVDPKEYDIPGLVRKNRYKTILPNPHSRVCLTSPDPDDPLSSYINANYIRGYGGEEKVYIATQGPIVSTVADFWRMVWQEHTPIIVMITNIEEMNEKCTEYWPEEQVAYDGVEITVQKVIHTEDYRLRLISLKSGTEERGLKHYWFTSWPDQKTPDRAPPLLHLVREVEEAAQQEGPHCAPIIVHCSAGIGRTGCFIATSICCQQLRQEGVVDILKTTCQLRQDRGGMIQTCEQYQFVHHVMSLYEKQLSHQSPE

E. coli GroEL/ES [6] = biological target: T1, E. coli GroEL/ES; assay: Inhibition of Escherichia coli GroEL expressed in Escherichia coli DH5alpha/Escherichia coli GroES expressed in Escherichia coli BL21 (DE3) assessed as reduction in GroEL/GroES-mediated denatured rhodanese refolding by measuring rhodanese enzyme activity after 45 mins by Fe(SCN)3 dye based spectrometric analysis
[7] = system: Mycobacterium tuberculosis; assay: Antitubercular activity against Mycobacterium tuberculosis H37Rv after 5 days; assay type: functional, organism-based; details: 120 h
[8] = biological target: T3, Tyrosine-protein phosphatase non-receptor type 1 (Homo sapiens, UniProt P18031); assay: Inhibition of human PTPN1 expressed in Escherichia coli Rosetta 2 (DE3) using pNPP as substrate after 45 mins by spectrophotometric method
T3 sequence (P18031 whole entry): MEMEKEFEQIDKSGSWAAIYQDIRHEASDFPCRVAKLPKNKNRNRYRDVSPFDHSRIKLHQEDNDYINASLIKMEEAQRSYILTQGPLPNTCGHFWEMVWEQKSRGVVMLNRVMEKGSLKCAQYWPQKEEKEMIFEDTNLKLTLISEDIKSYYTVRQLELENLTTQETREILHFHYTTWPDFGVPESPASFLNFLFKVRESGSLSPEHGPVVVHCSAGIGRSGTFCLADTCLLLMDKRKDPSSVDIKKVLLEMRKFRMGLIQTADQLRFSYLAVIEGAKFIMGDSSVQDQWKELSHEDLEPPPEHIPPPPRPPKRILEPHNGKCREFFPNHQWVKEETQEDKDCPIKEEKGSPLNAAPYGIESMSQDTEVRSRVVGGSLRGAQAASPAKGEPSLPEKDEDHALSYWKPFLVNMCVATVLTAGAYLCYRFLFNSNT

[9] = biological target: T4, Phosphotyrosine protein phosphatase (Mycobacterium tuberculosis, UniProt A0A045ISB3); assay: Inhibition of Mycobacterium tuberculosis His-tagged PtpB expressed in Escherichia coli Rosetta 2 (DE3) using pNPP as substrate after 30 mins by spectrophotometric method
T4 sequence (A0A045ISB3 whole entry): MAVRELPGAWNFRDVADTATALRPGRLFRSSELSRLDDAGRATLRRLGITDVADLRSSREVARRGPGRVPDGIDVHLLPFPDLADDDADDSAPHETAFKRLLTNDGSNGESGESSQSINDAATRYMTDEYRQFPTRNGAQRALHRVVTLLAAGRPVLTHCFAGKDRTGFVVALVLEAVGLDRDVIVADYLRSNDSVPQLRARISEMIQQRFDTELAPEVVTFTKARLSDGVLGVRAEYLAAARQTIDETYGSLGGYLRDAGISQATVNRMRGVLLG

[10] = Cytotoxicity against human HEK293 cells assessed as reduction in cell viability after 48 hrs by Alamar blue assay; assay type: cell-based; outline: as §1
[11] = biological target: T5, Tyrosine-protein phosphatase non-receptor type 2 (Homo sapiens, UniProt P17706); assay: Inhibition of human PTPN2 expressed in Escherichia coli Rosetta 2 (DE3) using pNPP as substrate after 45 mins by spectrophotometric method
T5 sequence (P17706 whole entry): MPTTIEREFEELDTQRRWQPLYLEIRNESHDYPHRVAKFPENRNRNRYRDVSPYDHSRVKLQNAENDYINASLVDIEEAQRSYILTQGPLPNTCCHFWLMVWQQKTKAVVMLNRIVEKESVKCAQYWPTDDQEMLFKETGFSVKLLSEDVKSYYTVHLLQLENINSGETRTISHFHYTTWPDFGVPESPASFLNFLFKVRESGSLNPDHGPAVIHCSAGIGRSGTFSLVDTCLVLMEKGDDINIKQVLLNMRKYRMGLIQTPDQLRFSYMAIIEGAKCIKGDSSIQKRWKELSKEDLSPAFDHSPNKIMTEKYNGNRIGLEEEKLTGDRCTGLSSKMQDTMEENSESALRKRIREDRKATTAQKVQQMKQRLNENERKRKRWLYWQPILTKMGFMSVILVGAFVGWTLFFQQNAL

[12] = biological target: T6, Malate dehydrogenase, mitochondrial (Sus scrofa, UniProt P00346); assay: Inhibition of refolded pig heart mitochondrial MDH preincubated with Escherichia coli GroEL/GroES for 45 mins using sodium mesoxalate as substrate followed by compound addition and measured after 20 to 30 mins by spectrometric analysis
T6 sequence (P00346 whole entry): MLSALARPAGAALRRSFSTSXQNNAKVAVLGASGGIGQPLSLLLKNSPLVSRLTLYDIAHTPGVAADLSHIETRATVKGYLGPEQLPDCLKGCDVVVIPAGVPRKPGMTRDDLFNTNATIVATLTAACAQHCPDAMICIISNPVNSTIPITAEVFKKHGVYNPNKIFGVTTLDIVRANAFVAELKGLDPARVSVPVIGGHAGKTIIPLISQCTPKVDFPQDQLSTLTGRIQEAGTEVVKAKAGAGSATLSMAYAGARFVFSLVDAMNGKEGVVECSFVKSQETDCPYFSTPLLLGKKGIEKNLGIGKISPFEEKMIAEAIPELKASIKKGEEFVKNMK

Row | Compound | IC50 (E. coli GroEL/ES [1]) | CC50 at 48 h [2] | IC50 [3] | inhibition at 200 µM [4] | IC50 (HSP60/HSP10) | IC50 [5] | IC50 (E. coli GroEL/ES [6]) | EC50 [7] | IC50 [8] | IC50 [9] | CC50 at 48 h [10] | IC50 [11] | IC50 [12]
1 | O=S(=O)(Nc1ccc(-c2nc3ccccc3o2)cc1)c1ccc(F)cc1 | 93 µM | 77 µM | > 100 µM | 83% | 73 µM | 59 µM | 224 µM | 144 µM | 68 µM | 64 µM | > 100 µM | 76 µM | > 63 µM
2 | O=S(=O)(Nc1ccc2oc(-c3ccccc3)nc2c1)c1ccccc1 | > 100 µM | 33 µM | > 100 µM | 76% | > 100 µM | 42 µM | 190 µM | 105 µM | 77 µM | 87 µM | 46 µM | 64 µM | > 63 µM
3 | CCc1ccc(S(=O)(=O)Nc2ccc(-c3nc4ccccc4o3)cc2)cc1 | 91 µM | 77 µM | > 100 µM | 82% | > 100 µM | 31 µM | 172 µM | 153 µM | 37 µM | 46 µM | 82 µM | 36 µM | > 63 µM
4 | O=S(=O)(Nc1ccc(-c2nc3ccccc3o2)cc1)c1ccc(F)c(C(F)(F)F)c1 | 34 µM | 72 µM | > 100 µM | 77% | 28 µM | 43 µM | 112 µM | > 200 µM | 40 µM | 36 µM | 82 µM | 36 µM | > 63 µM
5 | Cc1ccc(S(=O)(=O)Nc2ccc3oc(-c4ccccc4)nc3c2)cc1 | > 100 µM | 53 µM | > 100 µM | 87% | > 100 µM | 39 µM | 157 µM | 172 µM | 48 µM | 68 µM | 75 µM | 49 µM | > 63 µM
6 | O=S(=O)(Nc1ccc(-c2nc3ccccc3o2)cc1)c1ccc(C(F)(F)F)cc1 | 77 µM | 71 µM | > 100 µM | 78% | 50 µM | 39 µM | 159 µM | 161 µM | 35 µM | 52 µM | 94 µM | 38 µM | > 63 µM
7 | O=S(=O)(Nc1ccc2oc(-c3ccccc3)nc2c1)c1ccc(Cl)s1 | > 100 µM | 43 µM | > 100 µM | 71% | 70 µM | 44 µM | 234 µM | > 200 µM | 76 µM | 54 µM | > 100 µM | 72 µM | > 63 µM
8 | COc1cccc(S(=O)(=O)Nc2ccc3oc(-c4ccccc4)nc3c2)c1 | > 100 µM | 37 µM | > 100 µM | 83% | > 100 µM | 44 µM | 220 µM | 162 µM | 86 µM | > 100 µM | 63 µM | 87 µM | > 63 µM
9 | CCc1ccc(S(=O)(=O)Nc2ccc3oc(-c4ccccc4)nc3c2)cc1 | > 100 µM | 63 µM | > 100 µM | 87% | > 100 µM | 42 µM | 237 µM | 148 µM | 57 µM | 67 µM | 81 µM | 55 µM | > 63 µM
10 | C=Cc1ccc(S(=O)(=O)Nc2ccc3oc(-c4ccccc4)nc3c2)cc1 | > 100 µM | 50 µM | > 100 µM | 86% | > 100 µM | 35 µM | 175 µM | 151 µM | 45 µM | 51 µM | 53 µM | 46 µM | > 63 µM
11 | Cc1ccccc1S(=O)(=O)Nc1ccc2oc(-c3ccccc3)nc2c1 | > 100 µM | 35 µM | > 100 µM | 61% | > 100 µM | 30 µM | 127 µM | 197 µM | 41 µM | 59 µM | 57 µM | 29 µM | > 63 µM
12 | O=S(=O)(Nc1ccc2oc(-c3ccccc3)nc2c1)c1cccs1 | > 100 µM | 35 µM | > 100 µM | 68% | 90 µM | 85 µM | 214 µM | > 200 µM | > 100 µM | 81 µM | 97 µM | 88 µM | > 63 µM
13 | Cc1ccccc1S(=O)(=O)Nc1ccc(-c2nc3ccccc3o2)cc1 | 76 µM | 86 µM | > 100 µM | 58% | 85 µM | 32 µM | 111 µM | 176 µM | 52 µM | 38 µM | > 100 µM | 50 µM | > 63 µM
